From ChEMBL document CHEMBL2331368, “Inhibitors of HIV-1 attachment. Part 9: an assessment of oral prodrug approaches to improve the plasma exposure of a tetrazole-containing derivative” (Bioorg Med Chem Lett, 2013) come the findings set out here.

Broadly, the bioavailability is dose-corrected exposure relative to a reference, in per cent. As usually defined, the EC50 is the concentration at which the effect is half-maximal. Read a high EC50 as weaker potency. One may read the CC50 as the concentration at which the toxic effect on the cells reaches its halfway point. Read a high CC50 as better tolerance by the cells. Broadly, the half-life is the time in which the quantity being followed falls by half.

Data set [1] can be described thus: Oral bioavailability in rat at 5 mg/kg. It is filed as ADME, organism-based. To be noted: in vivo. The procedure, abridged: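 Rat pharmacokinetics used 90% PEG 400/10% EtOH as vehicle. The IV dose was 1 mg/kg and the oral dose 5 mg/kg.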
Data set [2] in a line: Plasma concentration in rat at 5 mg/kg, po at 120 mins. It is filed as ADME, organism-based. Details: dose 5 mg/kg, route oral; call rule not given here. The procedure, abridged:
(§1)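 Rats received 5 mg/kg orally in 90% PEG 400/10% EtOH. The parent tetrazole concentration in plasma was measured at 30 and 120 min after dosing. Each value is the average of two rats.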

In data set [3] the test system is Human immunodeficiency virus 1. Put plainly: Antiviral activity against HIV1 JRFL pseudotyped virions infected in HeLa CD4 CCR5 cells after 48 hrs by luciferase assay. It is filed as functional, organism-based. Particulars: Human immunodeficiency virus 1, JRFL, HeLa-CD4/CCR5, 48 h. Put shortly:
(§2)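 EC50s came from a single-cycle infectivity assay with HIV JRFL pseudotyped virus. CC50s were determined by the method described in an earlier report. Values are means of two or more experiments.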

The nature of data set [4]: Plasma concentration in rat at 5 mg/kg, po at 30 mins. The class given is ADME, organism-based. The arrangement: dose 5 mg/kg, route oral. The procedure, abridged:
as §1

The test system of another data set is Liver microsomes. Description: Prodrug conversion in human liver microsomes assessed as formation of 1-(4-benzoylpiperazin-1-yl)-2-(4-fluoro-7-(2H-tetrazol-5-yl)-1H-indol-3-yl)ethane-1,2-dione in absence of NADPH after 5 mins. The class given is ADME, Microsome. A general note: Microsomes from liver hold many membrane-bound enzymes, among them those of drug oxidation.

Data set [5] in a line: Permeability across human Caco2 cells assessed as drug recovery at pH 6.5. The class given is ADME, cell-based. To be noted: caco-2, pH 6.5, read-out: Drug recovery. In general terms: Caco-2 monolayers are a common model of the intestinal barrier.
A short description of data set [6]: Cytotoxicity against human HeLa cells by XTT assay. The class given is cell-based. The procedure, abridged:
as §2
In general terms: Formazan colour is commonly taken as a measure of viable cells.

Data set [7] is described as follows: Half life in human liver microsomes assessed in presence of NADPH. It is filed as ADME, Microsome.
For a further data set, the system named is Caco-2. Put plainly: Permeability across human Caco2 cells at pH 6.5. It is filed as ADME, cell-based. Particulars: caco-2, pH 6.5.

`CC(C)C(OC(=O)C(C)(C)C)n1nnc(-c2ccccc2-c2ccc(Cc3c(C4CC4)nc4ccccc4c3C(=O)O)cc2)n1` (configuration not stated) registered a bioavailability in data set [1] of 39%.

The compound `O=C(C(=O)N1CCN(C(=O)c2ccccc2)CC1)c1c[nH]c2c(-c3nn[nH]n3)ccc(F)c12` came in with a concentration at 2 h in data set [2] of 25 ng/mL. The compound further gave an EC50 in [3] of 34 nM. Further, the concentration at 0.5 h in [4] worked out at 19 ng/mL.

The compound `CC(=O)OCn1nnc(-c2ccc(F)c3c(C(=O)C(=O)N4CCN(C(=O)c5ccccc5)CC4)c[nH]c23)n1` had a concentration at 2 h in data set [2] of 378 ng/mL. Moreover, the concentration giving a half-maximal response (EC50) in data set [3] worked out at 60 nM. For the same compound, the Drug metabolism entry in the data set on Liver microsomes is recorded as “Active”. Also, in [5], the recovery was below 70%. For the same compound, in [4], the concentration at 0.5 h turned out to be 261 ng/mL. Besides, it took 36000 nM to reach half-maximal cytotoxicity in data set [6] (CC50).

Take `Cn1nnc(-c2ccc(F)c3c(C(=O)C(=O)N4CCN(C(=O)c5ccccc5)CC4)c[nH]c23)n1`: the concentration at 2 h in data set [2] came out at 207 ng/mL. The half-life in data set [7] came to 12 min. The compound also displayed an EC50 in [3] of 20 nM. The compound further registered a concentration at 0.5 h in data set [4] of 72 ng/mL. Moreover, the 50% cytotoxic concentration (CC50) in data set [6] was above 300000 nM.

On to `O=C(O)c1c(Cc2ccc(-c3ccccc3-c3nn[nH]n3)cc2)c(C2CC2)nc2ccccc12`, for which the bioavailability in data set [1] is 11%.

Consider `CC(C)(C)C(=O)OCn1nnc(-c2ccc(F)c3c(C(=O)C(=O)N4CCN(C(=O)c5ccccc5)CC4)c[nH]c23)n1`, for which the concentration at 2 h in data set [2] was determined as 13 ng/mL. In addition, the permeability entry in the data set on Caco-2 is recorded as “ND(Insoluble)”. Further, a half-maximal effect in data set [3] (EC50) was put at 190 nM. In the data set with Liver microsomes, the Drug metabolism result is listed as “Active”. Besides, the concentration at 0.5 h in [4] came to 60 ng/mL. Besides, in data set [6], the CC50 came to 228000 nM.
